# Results taken from PubChem BioAssay.
# Calls of active or inactive are those of the source.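 Rule for the calls, unless noted: active = NADPH fluorescence slope more negative than the mean of all samples by about 3 SD, 99.7% confidence; inactive = the rest.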
# Key:
# [1] = inhibitors of TNFa-induced NFkB p65 translocation, primary screen, imaging, HUVEC, MLSMR starter and 10KST1 sets (AID 438;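 active = inhibition above 20% together with a positive visual image hit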;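 note: compound added about 3h40 before a 20 min TNFalpha stimulation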;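 for inhibition: signal is the nuclear over cytoplasmic p65 intensity ratio per well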); details: HUVEC TNFa-induced p65 nuclear translocation; cell count: measured here: nuclei count (cytotoxicity indicator), at 2.08 µM; inhibition: at 2 µM, stronger effect = higher value, 0% TNFa-plus-vehicle, 100% no-TNFa wells
# [2] = endothelial E-selectin expression blockers – imaging, HUVEC, immunofluorescence, MLSMR starter and 10KST1 sets, primary screen (AID 487;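 active = visually confirmed hit in the image check and inhibition above 20%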;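 for inhibition: signal is fraction of cell area covered by stained E-selectin grains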;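 for nuclei count: 100% = median nuclei count of all wells on the same plate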); details: HUVEC TNFalpha-induced E-selectin immunofluorescence imaging, at 2 µM; inhibition: stronger effect = higher value; nuclei count: measured here: cell number, toxicity
# [3] = Primary imaging screen for DUSP6 inhibitors that restore phospho-Erk in transfected HeLa cells, chemical complementation (AID 609;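 active = compounds giving at least 50% inhibition in the cell-based MKP-3 phosphatase rescue imaging test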;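 for inhibition: phospho-Erk level distribution per well compared with pooled transfected vehicle control wells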); details: HeLa MKP-3 transfected, phospho-Erk imaging KS statistic, at 10 µM, cells stimulated with TPA for 15 min
# [4] = target: Dual specificity protein phosphatase 6 (Homo sapiens) (UniProt Q16828); experiment: as above; details: HeLa MKP-3 transfected, phospho-Erk imaging KS statistic; at 10 µM; stronger effect = higher value; cells stimulated with TPA for 15 min
# [5] = target: Voltage-gated potassium channel subunit beta-2 (Rattus norvegicus) (UniProt P62483); experiment: inhibitors of rat Kvbeta2 reductase activity – biochemical, NADPH fluorescence, primary screen (AID 622;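 active = fluorescence slope higher than the sample average by over 3 SD, cut at about -0.22 in these data, passing the limit was not always enough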;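 note: slope of raw intensity against log time taken from 70 to 1610 s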); details: recombinant KvBeta, 4-cyanobenzaldehyde reduction, at 10 µM, stronger effect = higher value
# [6] = target: Voltage-gated potassium channel subunit beta-2 (Rattus norvegicus) (UniProt P62483); experiment: enhancers of rat Kvbeta2 NADPH turnover – biochemical, NADPH fluorescence, primary screen (AID 623); details: Recombinant KvBeta, NADPH fluorescence decrease slope, 10 min; at 10 µM; stronger effect = lower value;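 note: fluorescence intensity change per second fitted from 20 to 320 s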
# [7] = target: Alpha-2C adrenergic receptor (Homo sapiens) (UniProt P18825); experiment: compounds altering alpha2C-coupled GIRK flux – cell-based, HEK293 alpha2C/GIRK1/2, thallium flux, primary screen (AID 624;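 active = fluorescence slope after compound addition differing from the mean of all screened samples at 99.7% confidence, in either direction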;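 note: slope of fluorescence ratio to pre-addition baseline per second over 15 to 24 s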); details: thallium flux BTC fluorescence, at 10 µM, actives lie on both sides
# [8] = inhibitors of larval lipid processing in zebrafish, primary screen, whole organism, PED6 fluorescence, gall bladder and intestine (AID 686;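 active = a full or partial loss of lipid-probe fluorescence in the fish gall bladder, intestine or both, judged by eye; inactive = no fluorescence loss, or compound toxic to the fish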;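 note: larvae 5 to 7 days old with five fish per well; signal comes from phospholipase A2 cleavage of quenched PED6 carried via bile; overnight exposure to compound and PED6 before scoring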); details: Zebrafish larvae PED6 lipid processing, fluorescence scoring; screened at 20 µM (by protocol)
# Outline: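 system = live zebrafish larvae aged 5-7 days, whole organism | probe or stimulus = ingested quenched lipid PED6 at 100 nM | doses = 20 µM single dose | timing = overnight exposure | detection = fluorescence microscopy with visual scoring of gall bladder and intestine | read-out = visual per-well fluorescence inhibition score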
# [9] = loss of swimming-algae plug formation – whole organism, Chlamydomonas reinhardtii, WT vs cilia-less mutant, absorbance, 96-well, primary screen (AID 463189;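 active = inhibition at or above 50% relative to wild type and mutant plate controls; inactive = inhibition below 50%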;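 note: 0% = wild type cc124 cells in DMSO and 100% = ciliumless bld1 mutant cells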); details: Chlamydomonas reinhardtii gravitaxis, OD600 absorbance, 2 days; at 10 µM; stronger effect = higher value
# [10] = measured here: cell density z-score
# [11] = measured here: nuclear c-Myc green intensity z-score
# [12] = measured here: nuclear pErk red intensity z-score, stronger effect = higher value
# Sequence of Alpha-2C adrenergic receptor (Homo sapiens) (P18825 whole entry, looked up): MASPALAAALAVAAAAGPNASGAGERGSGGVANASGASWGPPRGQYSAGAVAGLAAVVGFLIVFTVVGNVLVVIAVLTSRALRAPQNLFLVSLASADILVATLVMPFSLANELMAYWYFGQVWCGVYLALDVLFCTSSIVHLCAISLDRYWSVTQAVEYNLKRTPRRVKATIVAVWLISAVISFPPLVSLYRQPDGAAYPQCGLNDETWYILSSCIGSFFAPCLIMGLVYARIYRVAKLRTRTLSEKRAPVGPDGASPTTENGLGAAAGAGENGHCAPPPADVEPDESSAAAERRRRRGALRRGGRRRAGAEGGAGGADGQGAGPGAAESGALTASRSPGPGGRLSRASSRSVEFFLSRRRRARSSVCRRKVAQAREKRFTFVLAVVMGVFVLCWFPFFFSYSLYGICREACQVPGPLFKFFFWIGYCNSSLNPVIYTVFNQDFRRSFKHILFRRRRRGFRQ
# Sequence of Voltage-gated potassium channel subunit beta-2 (Rattus norvegicus) (P62483 whole entry, looked up): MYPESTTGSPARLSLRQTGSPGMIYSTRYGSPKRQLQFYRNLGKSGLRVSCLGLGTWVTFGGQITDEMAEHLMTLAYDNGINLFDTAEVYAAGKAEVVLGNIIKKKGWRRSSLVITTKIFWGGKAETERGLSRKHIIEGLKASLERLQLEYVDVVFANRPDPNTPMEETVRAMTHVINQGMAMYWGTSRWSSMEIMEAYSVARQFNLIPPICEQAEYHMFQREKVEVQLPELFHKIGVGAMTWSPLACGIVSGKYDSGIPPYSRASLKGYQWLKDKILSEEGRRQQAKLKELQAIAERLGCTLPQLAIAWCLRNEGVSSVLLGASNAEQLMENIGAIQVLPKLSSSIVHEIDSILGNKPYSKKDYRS
# Sequence of Dual specificity protein phosphatase 6 (Homo sapiens) (Q16828 whole entry, looked up): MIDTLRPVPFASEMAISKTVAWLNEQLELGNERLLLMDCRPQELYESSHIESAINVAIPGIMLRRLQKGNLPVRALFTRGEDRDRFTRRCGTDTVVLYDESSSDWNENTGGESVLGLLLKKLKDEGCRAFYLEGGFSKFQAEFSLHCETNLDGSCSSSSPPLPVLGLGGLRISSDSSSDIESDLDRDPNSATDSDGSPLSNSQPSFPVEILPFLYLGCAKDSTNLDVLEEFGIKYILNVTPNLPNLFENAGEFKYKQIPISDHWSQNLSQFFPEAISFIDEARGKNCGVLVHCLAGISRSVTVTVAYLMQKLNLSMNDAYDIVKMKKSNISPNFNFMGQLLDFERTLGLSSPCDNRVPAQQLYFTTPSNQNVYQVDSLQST
SMILES,cell count [1],inhibition [1],inhibition [2],nuclei count [2] [%],"z-score [3, 10]","z-score [3, 11]","z-score [3, 12]",inhibition [4],fluorescence slope [5],NADPH fluorescence slope [6],slope [7],outcome [8],inhibition [9]
COc1cccc(-c2nnc3sc(-c4cccs4)nn23)c1,595,-9.3% (inactive),-23% (inactive),158,-0.757,0.596,-0.177,-11.5% (inactive),-0.406 (inactive),-0.000146 (inactive),0.00547 (inactive),inactive,67.3% (active)
Cc1ccc(-c2nn3c(-c4cccc(Cl)c4)nnc3s2)cc1,482,-6.6% (inactive),-115% (inactive),128,-1.6,-0.179,1.45,-7.86% (inactive),-0.434 (inactive),7.3e-06 (inactive),0.00635 (inactive),inactive,26.8% (inactive)
Cc1ccc(N2C(=O)CC(N(O)C3CC(=O)N(c4ccc(C)cc4)C3=O)C2=O)cc1 (stereo unspecified),364,0% (inactive),28.2% (inactive),126,0.996,0.402,0.988,-0.584% (inactive),-0.427 (inactive),-0.000136 (inactive),0.0056 (inactive),inactive,54.9% (active)
COc1ccc(OC)c2c(N)c(C#N)c(C(F)(F)C(F)(F)F)nc12,295,-8.5% (inactive),9% (inactive),85.5,1,-1.13,-0.419,21% (inactive),-0.402 (inactive),-3.3e-05 (inactive),0.00519 (inactive),inactive,-13.9% (inactive)
CCc1cc2c(=O)c(-c3cscn3)coc2c(CN(C)C)c1O,517,-8.2% (inactive),-53.3% (inactive),86.5,0.222,-0.434,0.878,1.9e-07% (inactive),-0.0873 (inactive),-2.5e-06 (inactive),0.00409 (inactive),inactive,15.7% (inactive)
COC(=O)CC1=NC(=O)CS1,690,-4.3% (inactive),-84.4% (inactive),164,-1.27,0.428,1.11,-7.28% (inactive),-0.41 (inactive),-8.9e-06 (inactive),0.00544 (inactive),inactive,-1.11% (inactive)
CCOc1ccc(C2=Nn3c(nnc3-c3cccnc3)SC2)cc1,732,1.2% (inactive),-49.1% (inactive),186,-0.574,2.33,0.047,-9.66% (inactive),-0.414 (inactive),-0.000128 (inactive),0.00953 (inactive),inactive,8.58% (inactive)
CCOC(=O)c1sc(-n2[nH]c(C)cc2=O)nc1C,452,-2.2% (inactive),-23% (inactive),170,1.1,-0.753,0.507,-10.1% (inactive),-0.398 (inactive),-7e-05 (inactive),0.00502 (inactive),inactive,-4.12% (inactive)
COC(=O)COn1c(SCC(=O)OC)nc2ccccc2c1=O,300,-3.5% (inactive),-6.8% (inactive),89.2,-1.82,0.261,0.27,-8.59% (inactive),-0.442 (inactive),-0.000116 (inactive),0.00782 (inactive),inactive,-12.1% (inactive)
CC1(C)CC(N(Cc2ccco2)C(=O)Cc2ccccc2)CCO1 (stereo unspecified),535,12.5% (inactive),-104% (inactive),145,-0.358,2.8,-0.796,3.5% (inactive),-0.485 (inactive),-3.2e-05 (inactive),0.00539 (inactive),inactive,6.62% (inactive)
Cc1cc(C)n(C(=O)CNC(=O)CCc2ccccc2)n1,562,-0.6% (inactive),62.6% (inactive),151,1.03,-0.553,-0.0899,-1.75% (inactive),-0.411 (inactive),-2.5e-05 (inactive),0.00565 (inactive),inactive,-9.43% (inactive)
CCOC(=O)C1=C(CSc2nc(-c3ccncc3)ccc2C#N)OC(N)=C(C#N)C1c1cccnc1 (stereo unspecified),701,-10.4% (inactive),45.7% (inactive),173,-0.622,0.296,2,-8.95% (inactive),-0.283 (inactive),-5.8e-05 (inactive),0.00429 (inactive),inactive,-5.64% (inactive)
C/C(=N\O)C1(C)N(O)C(C)(C)C(c2ccco2)=[N+]1[O-] (stereo unspecified),428,-2.8% (inactive),-112% (inactive),131,0.73,-1.17,-0.0605,13.2% (inactive),-0.486 (inactive),-3.2e-05 (inactive),0.00518 (inactive),inactive,14.5% (inactive)
O=C(c1ccccc1)C(CCC(CN1CCOCC1)C(=O)c1ccccc1)CN1CCOCC1 (stereo unspecified),588,-0.1% (inactive),-9.4% (inactive),109,0.046,-0.626,1.7,1.75% (inactive),-0.59 (inactive),-1.8e-05 (inactive),0.00635 (inactive),inactive,24.8% (inactive)
COCc1cc(C)nc(N)c1C#N,606,5.8% (inactive),-20.1% (inactive),136,0.714,-1.4,1.43,16.1% (inactive),-0.219 (inactive),9.7e-06 (inactive),0.00554 (inactive),inactive,-2% (inactive)
COc1cccc(/C(O)=C2\C(=O)C(=O)N(c3ccccn3)C2c2ccccc2OC)c1 (stereo unspecified),512,-5.9% (inactive),-90.1% (inactive),126,1.61,0.206,-0.573,12.3% (inactive),-0.54 (inactive),-2.1e-05 (inactive),0.00547 (inactive),inactive,-14.1% (inactive)
COc1cccc(C2C(C#N)=C(N)Oc3cc(C)[nH]c(=O)c32)c1OC (stereo unspecified),508,-31.3% (inactive),-89.8% (inactive),158,-0.315,-0.918,-0.838,-2.47% (inactive),-0.524 (inactive),-4.3e-05 (inactive),0.00584 (inactive),inactive,9.96% (inactive)
CCOc1ccc(CC2CC(=O)NC2=O)cc1 (stereo unspecified),622,2.8% (inactive),-113% (inactive),185,-0.992,-0.148,1.17,-0.159% (inactive),-0.484 (inactive),-9.9e-05 (inactive),0.00492 (inactive),inactive,9.39% (inactive)
O=C1C(=O)N(CCN2CCOCC2)C(c2ccccn2)/C1=C(/O)c1ccc(F)cc1 (stereo unspecified),368,-5.8% (inactive),-3.3% (inactive),124,-0.169,0.443,-0.876,3.66% (inactive),-0.392 (inactive),-5.6e-05 (inactive),0.00569 (inactive),inactive,38.7% (inactive)
CCCOC(=O)CSC1=C(C#N)C(c2ccccc2OCC)C(C#N)C(=O)N1 (stereo unspecified),487,-1.9% (inactive),-37.3% (inactive),101,0.769,-0.531,1.5,7.48% (inactive),-0.499 (inactive),-0.000121 (inactive),0.00584 (inactive),inactive,-14.4% (inactive)
CCCc1nnc(NC(=O)c2c(O)c3c([nH]c2=O)CCCC3)s1,312,-15.5% (inactive),-42.9% (inactive),134,-0.253,-0.454,-0.547,17.5% (inactive),-0.423 (inactive),-3.6e-05 (inactive),0.00662 (inactive),inactive,14% (inactive)
CCc1cccc(CC)c1N(COC)C(=O)Cn1nnc2ccccc21,369,-11% (inactive),-230% (inactive),180,0.728,0.454,-0.0174,20.8% (inactive),-0.394 (inactive),-2.8e-05 (inactive),0.00431 (inactive),inactive,23.5% (inactive)
COc1ccc(Cl)cc1N=Cc1c(O)cc(C)oc1=O,347,-4.9% (inactive),-136% (inactive),189,0.57,-0.693,0.874,12.3% (inactive),-0.415 (inactive),-0.0002 (inactive),0.00387 (inactive),inactive,16.9% (inactive)
CCN(CC)CCN1C(=O)C(=O)/C(=C(/O)c2ccc(Cl)cc2)C1c1ccncc1 (stereo unspecified),358,3.7% (inactive),-38.6% (inactive),64.8,-0.384,0.846,-1.58,26.6% (inactive),-0.357 (inactive),-2e-05 (inactive),0.00633 (inactive),inactive,21.1% (inactive)
COc1ccc(-c2cc3nc4n(c(=O)c3s2)CCOC4)cc1,561,-7.1% (inactive),30.7% (inactive),157,-0.862,-0.643,-0.319,-5.26% (inactive),-0.185 (inactive),-1.6e-05 (inactive),0.0053 (inactive),inactive,7.02% (inactive)
CN(C)CCCN1C(=O)C(O)=C(C(=O)c2cc3ccccc3o2)C1c1ccccn1 (stereo unspecified),511,-3.3% (inactive),-212% (inactive),137,2.7,-1.21,-1.13,12.3% (inactive),-0.525 (inactive),-4.7e-05 (inactive),0.00446 (inactive),inactive,-5.31% (inactive)
C=C(c1ccc(OCCO)cc1)c1ccc(OCCO)cc1,323,-11% (inactive),-16.1% (inactive),129,0.426,0.397,-0.652,1.6e-07% (inactive),-0.405 (inactive),-0.000129 (inactive),0.00576 (inactive),inactive,13.7% (inactive)
